# Reference: ChEMBL document CHEMBL1126182, “Antibacterials. synthesis and structure-activity studies of 3-aryl-2-oxooxazolidines. 4. Multiply-substituted aryl derivatives” (1992)
# Assays:
# Staphylococcus aureus = experiment: Antibacterial activity against Staphylococcus aureus SFCO-1a cell line.; assay type: functional
# How it was run: (§1)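 MIC by microtiter broth dilution. For racemic samples, the measured MIC was divided by two, since only one oxazolidinone enantiomer is antibacterial.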
# Enterococcus faecalis = experiment: Antibacterial activity against Enterococcus faecalis STCO-19; assay type: functional; how it was run: as §1
structure (smiles),measurement,setting,value
CC(=O)NCC1CN(c2cccc(F)c2)C(=O)O1 (stereo unspecified),MIC,Staphylococcus aureus,32 µg/mL
same,MIC,Enterococcus faecalis,32 µg/mL
CC(=O)NCC1CN(c2ccc([S+](C)[O-])c(C)c2)C(=O)O1 (stereo unspecified),MIC,Staphylococcus aureus,8 µg/mL
same,MIC,Enterococcus faecalis,8 µg/mL
CSc1cc(N2CC(CNC(C)=O)OC2=O)ccc1C(C)=O (stereo unspecified),MIC,Staphylococcus aureus,> 128 µg/mL
same,MIC,Enterococcus faecalis,> 128 µg/mL
CCCc1cc(N2CC(CNC(C)=O)OC2=O)ccc1C(C)=O (stereo unspecified),MIC,Staphylococcus aureus,> 128 µg/mL
same,MIC,Enterococcus faecalis,> 128 µg/mL
C#Cc1ccc(N2C[C@H](CNC(C)=O)OC2=O)c(F)c1,MIC,Staphylococcus aureus,128 µg/mL
same,MIC,Enterococcus faecalis,128 µg/mL
CC(=O)NCC1CN(c2ccc(C(C)=O)c(I)c2)C(=O)O1 (stereo unspecified),MIC,Staphylococcus aureus,32 µg/mL
same,MIC,Enterococcus faecalis,32 µg/mL
CC(=O)NCC1CN(c2ccc([S+](C)[O-])c([N+](=O)[O-])c2)C(=O)O1 (stereo unspecified),MIC,Staphylococcus aureus,8 µg/mL
same,MIC,Enterococcus faecalis,8 µg/mL
CC(=O)NC[C@H]1CN(c2ccc3c(c2)CCC3)C(=O)O1,MIC,Staphylococcus aureus,2 µg/mL
same,MIC,Enterococcus faecalis,4 µg/mL
CC(=O)NCC1CN(c2cccc(Br)c2)C(=O)O1 (stereo unspecified),MIC,Staphylococcus aureus,16 µg/mL
same,MIC,Enterococcus faecalis,64 µg/mL
CC(=O)NCC1CN(c2ccc(C(C)=O)c(F)c2)C(=O)O1 (stereo unspecified),MIC,Staphylococcus aureus,1 µg/mL
same,MIC,Enterococcus faecalis,2 µg/mL
CC(=O)NCC1CN(c2cccc(N)c2)C(=O)O1 (stereo unspecified),MIC,Staphylococcus aureus,> 128 µg/mL
same,MIC,Enterococcus faecalis,> 128 µg/mL
CCc1cccc(N2CC(CNC(C)=O)OC2=O)c1 (stereo unspecified),MIC,Staphylococcus aureus,16 µg/mL
same,MIC,Enterococcus faecalis,16 µg/mL
CC(=O)NC[C@H]1CN(c2ccc3[nH]ccc3c2)C(=O)O1,MIC,Staphylococcus aureus,> 128 µg/mL
same,MIC,Enterococcus faecalis,> 128 µg/mL
CC(=O)NCC1CN(c2ccc(C(C)=O)c(Cl)c2)C(=O)O1 (stereo unspecified),MIC,Staphylococcus aureus,2 µg/mL
same,MIC,Enterococcus faecalis,2 µg/mL
CC(=O)NCC1CN(c2ccccc2)C(=O)O1 (stereo unspecified),MIC,Staphylococcus aureus,128 µg/mL
same,MIC,Enterococcus faecalis,128 µg/mL
COc1cc(N2CC(CNC(C)=O)OC2=O)ccc1C(C)=O (stereo unspecified),MIC,Staphylococcus aureus,> 128 µg/mL
same,MIC,Enterococcus faecalis,> 128 µg/mL
CC(=O)NC[C@H]1CN(c2ccc(C(C)=O)cc2)C(=O)O1 [DUP-721],MIC,Staphylococcus aureus,0.5 µg/mL
same,MIC,Enterococcus faecalis,1 µg/mL
CC(=O)NC[C@H]1CN(c2ccc([N+](=O)[O-])cc2[N+](=O)[O-])C(=O)O1,MIC,Staphylococcus aureus,> 128 µg/mL
same,MIC,Enterococcus faecalis,> 128 µg/mL
COc1ccc([N+](=O)[O-])cc1N1C[C@H](CNC(C)=O)OC1=O,MIC,Staphylococcus aureus,> 128 µg/mL
same,MIC,Enterococcus faecalis,> 128 µg/mL
CC(=O)NC[C@H]1CN(c2ccc(C(C)=O)cc2F)C(=O)O1,MIC,Staphylococcus aureus,32 µg/mL
same,MIC,Enterococcus faecalis,32 µg/mL
CC(=O)NCC1CN(c2cccc([S+](C)[O-])c2)C(=O)O1 (stereo unspecified),MIC,Staphylococcus aureus,> 128 µg/mL
same,MIC,Enterococcus faecalis,> 128 µg/mL
CC(=O)NCC1CN(c2c(F)cc(C(C)=O)cc2F)C(=O)O1 (stereo unspecified),MIC,Staphylococcus aureus,> 128 µg/mL
same,MIC,Enterococcus faecalis,> 128 µg/mL
COc1cc(OC)cc(N2CC(CNC(C)=O)OC2=O)c1 (stereo unspecified),MIC,Staphylococcus aureus,> 128 µg/mL
same,MIC,Enterococcus faecalis,> 128 µg/mL
CSc1ccc(N2CC(CNC(C)=O)OC2=O)cc1[N+](=O)[O-] (stereo unspecified),MIC,Staphylococcus aureus,8 µg/mL
same,MIC,Enterococcus faecalis,8 µg/mL
CC(=O)NCC1CN(c2cccc(S(C)(=O)=O)c2)C(=O)O1 (stereo unspecified),MIC,Staphylococcus aureus,> 128 µg/mL
same,MIC,Enterococcus faecalis,> 128 µg/mL
CSc1ccc(N2CC(CNC(C)=O)OC2=O)cc1 (stereo unspecified),MIC,Staphylococcus aureus,4 µg/mL
same,MIC,Enterococcus faecalis,4 µg/mL
CC(=O)NC[C@H]1CN(c2ccc3c(c2)CCC3=O)C(=O)O1 [PNU-82965],MIC,Staphylococcus aureus,2 µg/mL
same,MIC,Enterococcus faecalis,2 µg/mL
CCc1cc(N2CC(CNC(C)=O)OC2=O)ccc1C(C)=O (stereo unspecified),MIC,Staphylococcus aureus,16 µg/mL
same,MIC,Enterococcus faecalis,8 µg/mL
COc1cccc(N2CC(CNC(C)=O)OC2=O)c1 (stereo unspecified),MIC,Staphylococcus aureus,64 µg/mL
same,MIC,Enterococcus faecalis,64 µg/mL
CC(=O)NC[C@H]1CN(c2ccc(C)c(C)c2)C(=O)O1,MIC,Staphylococcus aureus,8 µg/mL
same,MIC,Enterococcus faecalis,16 µg/mL
CC(=O)NCC1CN(c2cccc(O)c2)C(=O)O1 (stereo unspecified),MIC,Staphylococcus aureus,> 128 µg/mL
same,MIC,Enterococcus faecalis,> 128 µg/mL
CCCc1cccc(N2CC(CNC(C)=O)OC2=O)c1 (stereo unspecified),MIC,Staphylococcus aureus,64 µg/mL
same,MIC,Enterococcus faecalis,128 µg/mL
CC(=O)NCC1CN(c2ccc(C(C)=O)c(Br)c2)C(=O)O1 (stereo unspecified),MIC,Staphylococcus aureus,4 µg/mL
same,MIC,Enterococcus faecalis,8 µg/mL
CC(=O)NC[C@H]1CN(c2ccc(C(C)=O)c(C)c2)C(=O)O1,MIC,Staphylococcus aureus,1 µg/mL
same,MIC,Enterococcus faecalis,1 µg/mL
CC(=O)NCC1CN(c2cc(C)cc(C)c2)C(=O)O1 (stereo unspecified),MIC,Staphylococcus aureus,> 128 µg/mL
same,MIC,Enterococcus faecalis,> 128 µg/mL
CC(=O)NCC1CN(c2ccc([S+](C)[O-])cc2)C(=O)O1 (stereo unspecified),MIC,Staphylococcus aureus,4 µg/mL
same,MIC,Enterococcus faecalis,4 µg/mL
CC(=O)NCC1CN(c2ccc(C(C)=O)c(N)c2)C(=O)O1 (stereo unspecified),MIC,Staphylococcus aureus,4 µg/mL
same,MIC,Enterococcus faecalis,4 µg/mL
COc1cc([N+](=O)[O-])ccc1N1C[C@H](CNC(C)=O)OC1=O,MIC,Staphylococcus aureus,> 128 µg/mL
same,MIC,Enterococcus faecalis,> 128 µg/mL
CC(=O)NCC1CN(c2ccc(C(C)=O)c([S+](C)[O-])c2)C(=O)O1 (stereo unspecified),MIC,Staphylococcus aureus,> 128 µg/mL
same,MIC,Enterococcus faecalis,> 128 µg/mL
CSc1cccc(N2CC(CNC(C)=O)OC2=O)c1 (stereo unspecified),MIC,Staphylococcus aureus,16 µg/mL
same,MIC,Enterococcus faecalis,16 µg/mL
CC(=O)NCC1CN(c2cccc(C)c2)C(=O)O1 (stereo unspecified),MIC,Staphylococcus aureus,32 µg/mL
same,MIC,Enterococcus faecalis,32 µg/mL
CC(=O)NC[C@H]1CN(c2ccc3ccccc3c2)C(=O)O1,MIC,Staphylococcus aureus,4 µg/mL
same,MIC,Enterococcus faecalis,8 µg/mL
CC(=O)NCC1CN(c2cccc(I)c2)C(=O)O1 (stereo unspecified),MIC,Staphylococcus aureus,64 µg/mL
same,MIC,Enterococcus faecalis,128 µg/mL
CC(=O)NCC1CN(c2cccc(Cl)c2)C(=O)O1 (stereo unspecified),MIC,Staphylococcus aureus,64 µg/mL
same,MIC,Enterococcus faecalis,128 µg/mL
CC(=O)NCC1CN(c2cccc([N+](=O)[O-])c2)C(=O)O1 (stereo unspecified),MIC,Staphylococcus aureus,4 µg/mL
same,MIC,Enterococcus faecalis,4 µg/mL
CCCc1ccc(N2C[C@H](CNC(C)=O)OC2=O)cc1,MIC,Staphylococcus aureus,2 µg/mL
same,MIC,Enterococcus faecalis,4 µg/mL
CC(=O)NCC1CN(c2ccc(C(C)=O)c(S(C)(=O)=O)c2)C(=O)O1 (stereo unspecified),MIC,Staphylococcus aureus,> 128 µg/mL
same,MIC,Enterococcus faecalis,> 128 µg/mL
CC(=O)NCC1CN(c2ccc(C(C)=O)c(O)c2)C(=O)O1 (stereo unspecified),MIC,Staphylococcus aureus,2 µg/mL
same,MIC,Enterococcus faecalis,2 µg/mL
